Results: ChEMBL document CHEMBL2150887, “Design, Prins-cyclization reaction promoting diastereoselective synthesis of 10 new tetrahydropyran derivatives and in vivo antinociceptive evaluations” (Eur J Med Chem, 2012)
Active and inactive are the calls of the source. The calls are words filed in the database; no cut-off is given here.

Experiments:
Mus musculus [1] = assay: Toxicity in Swiss albino mouse assessed as hyperactivity up to 2000 mg/kg, po measured from 5 hrs post-dose to 14 days relative to untreated-control; type: organism-based; set-up: dose 2000 mg/kg, route oral; conditions: in vivo
Outline: (§1)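 Acute toxicity followed WHO and OECD guidelines. Male Albino-Swiss mice received single oral doses increasing up to 2000 mg/kg. Behaviour (disorientation, hyperactivity, piloerection, hyperventilation) was observed from 5 h after dosing and then daily until day 14. LD50 was estimated by nonlinear regression of % deaths against dose.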

Mus musculus [2] = assay: Antinociceptive activity in Swiss albino mouse assessed as increase in tail-flick latency at 30 mg/kg, po measured up to 120 mins relative to untreated-control; type: functional, organism-based; set-up: dose 30 mg/kg
Outline: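 Male Albino-Swiss mice (20-24 g), n = 6 per group, given 30 mg/kg p.o. as a suspension in 5% ethyl acetate vehicle (5 mL/kg). Tail-flick latency was measured every 20 min: two pre-dose readings were averaged as baseline, then six post-dose readings. Results are expressed as % increase over baseline and as AUC from 20-120 min. ANOVA with Bonferroni test, P < 0.05.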

Mus musculus [3] = assay: Toxicity in Swiss albino mouse assessed as hyperventilation up to 2000 mg/kg, po measured from 5 hrs post-dose to 14 days relative to untreated-control; type: organism-based; set-up: dose 2000 mg/kg, route oral; conditions: in vivo; outline: as §1
Mus musculus [4] = assay: Neurotoxicity in Swiss albino mouse assessed as alteration in motor activity at 30 mg/kg, po administered 60 mins prior to testing measured for 5 mins by open field test relative to untreated-control; type: toxicity, organism-based; set-up: dose 30 mg/kg, route oral; conditions: in vivo
Outline: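 Male Albino-Swiss mice, n = 6, received 30 mg/kg p.o. or vehicle. Sixty minutes after dosing, each mouse was placed alone in a chamber whose floor was divided into 50 squares of 5 × 5 cm. Squares crossed were counted over 5 min.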

Mus musculus [5] = assay: Toxicity in Swiss albino mouse assessed as disorientation up to 2000 mg/kg, po measured from 5 hrs post-dose to 14 days relative to untreated-control; type: organism-based; set-up: dose 2000 mg/kg, route oral; conditions: in vivo; outline: as §1
Mus musculus [6] = assay: Antinociceptive activity in Swiss albino mouse assessed as inhibition of acetic-acid induced abdominal writhing at 30 mg/kg, po administered prior to acetic-acid challenge measured after 30 mins relative to untreated-control; type: functional; conditions: Abdomen, 0.5 h
Outline: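 Male Albino-Swiss mice (20-24 g), n = 6, were pretreated orally at 30 mg/kg in 5% ethyl acetate vehicle (5 mL/kg). Writhing was induced with 1.2% (v/v) acetic acid i.p. Writhes (abdominal contraction, body stretching, hind-limb extension) were counted for 30 min starting immediately after injection and compared with the control group. ANOVA/Bonferroni, P < 0.05.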

[7] = Toxicity in po dosed Swiss albino mouse; type: organism-based; conditions: in vivo
Outline: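 Acute oral toxicity per WHO and OECD guidelines. Male Albino-Swiss mice (20–24 g), 6 per group, held at 20 ± 2 °C on a 12 h light/dark cycle. Given single oral doses rising to 2000 mg/kg, as a suspension in 5% ethyl acetate at 5 mL/kg. Behaviour watched from 5 h after dosing, then daily to day 14. LD50 from nonlinear regression of percent deaths against dose.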

Mus musculus [8] = assay: Neurotoxicity in Swiss albino mouse assessed as alteration in motor activity at 30 mg/kg, po administered 60 mins prior to testing measured for 5 mins by rotarod test relative to untreated-control; type: toxicity, organism-based; set-up: dose 30 mg/kg, route oral; conditions: in vivo
Outline: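 Mice were trained twice the day before to stay 5 min on a rotarod turning at 10 rev/min. Twenty-four hours later they received 30 mg/kg p.o. or vehicle. Sixty minutes after dosing they were placed on the roller for 5 min, and the number of falls was recorded as the neurological deficit.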

Mus musculus [9] = assay: Toxicity in Swiss albino mouse assessed as piloerection up to 2000 mg/kg, po measured from 5 hrs post-dose to 14 days relative to untreated-control; type: organism-based; set-up: dose 2000 mg/kg, route oral; conditions: in vivo; outline: as §1
Mus musculus [10] = assay: Antinociceptive activity in mouse assessed as inhibition of acetic-acid induced abdominal writhing at 50 mg/kg administered 60 mins prior to acetic-acid challenge; type: functional; conditions: Abdomen

Compound | Activity (Mus musculus [1]) | Activity (Mus musculus [2]) | Activity (Mus musculus [3]) | Activity (Mus musculus [4]) | Activity (Mus musculus [5]) | inhibition in vivo at 30 mg/kg (Mus musculus [6]) | LD50 [7] | Activity (Mus musculus [8]) | Activity (Mus musculus [9]) | inhibition in vivo at 50 mg/kg (Mus musculus [10])
O=C(O)[C@H]1CCC[C@@H](c2ccc3ccccc3c2)O1 | Non-toxic | Active | Non-toxic | Non-toxic | Non-toxic | 43.1% | > 2000 mg/kg | Non-toxic | Non-toxic | 
CC[C@@H]1CCC[C@H](C(=O)O)O1 (racemic) | Non-toxic | Active | Non-toxic | Non-toxic | Non-toxic | 14.1% | > 2000 mg/kg | Non-toxic | Non-toxic | 15%
O=C(O)[C@H]1CCC[C@@H](c2cccc3ccccc23)O1 (relative stereo) | Non-toxic | Active | Non-toxic | Non-toxic | Non-toxic | 49% | > 2000 mg/kg | Non-toxic | Non-toxic | 
OC[C@H]1CCC[C@@H](c2ccc3ccccc3c2)O1 (relative stereo) | Non-toxic | Active | Non-toxic | Non-toxic | Non-toxic | 55.7% | > 2000 mg/kg | Non-toxic | Non-toxic | 
OC[C@H]1CCC[C@@H](c2cccc3ccccc23)O1 (relative stereo) | Non-toxic | Active | Non-toxic | Non-toxic | Non-toxic | 39.2% | > 2000 mg/kg | Non-toxic | Non-toxic | 
CC(C)C(=O)OC[C@H]1C[C@@H](Cl)C[C@@H](c2ccc3ccccc3c2)O1 (relative stereo) | Non-toxic | Active | Non-toxic | Non-toxic | Non-toxic | 44.4% | > 2000 mg/kg | Non-toxic | Non-toxic | 
CC(C)C(=O)OC[C@H]1C[C@@H](Cl)C[C@@H](c2cccc3ccccc23)O1 (relative stereo) | Non-toxic | Active | Non-toxic | Non-toxic | Non-toxic | 38.4% | > 2000 mg/kg | Non-toxic | Non-toxic | 
OC[C@H]1C[C@@H](Cl)C[C@@H](c2ccc3ccccc3c2)O1 (relative stereo) | Non-toxic | Active | Non-toxic | Non-toxic | Non-toxic | 46.6% | > 2000 mg/kg | Non-toxic | Non-toxic | 
OC[C@H]1C[C@@H](Cl)C[C@@H](c2cccc3ccccc23)O1 (relative stereo) | Non-toxic | Active | Non-toxic | Non-toxic | Non-toxic | 87.5% | > 2000 mg/kg | Non-toxic | Non-toxic | 
O=C(O)[C@H]1C[C@@H](Cl)C[C@@H](c2ccc3ccccc3c2)O1 (relative stereo) | Non-toxic | Active | Non-toxic | Non-toxic | Non-toxic | 28.1% | > 2000 mg/kg | Non-toxic | Non-toxic | 
O=C(O)[C@H]1C[C@@H](Cl)C[C@@H](c2cccc3ccccc23)O1 (relative stereo) | Non-toxic | inactive | Non-toxic | Non-toxic | Non-toxic | 54.4% | > 2000 mg/kg | Non-toxic | Non-toxic | 
